According to ChEMBL document CHEMBL2086375 (Bioorg Med Chem, 2012):

Tests used:
[1] = Prodrug activation in simulated intestinal fluid at 0.01 mg/mL after 60 mins by LC/MS analysis; details: simulated gi fluid, 1 h
Method in brief: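 Compound at 0.01 mg/mL in simulated intestinal fluid, mixed and held at 37 °C for 60 min. Samples were injected consecutively onto a C18 reverse-phase HPLC column for analysis. Results are percent disappearance of prodrug.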

Liver = test: Prodrug activation in mouse liver microsomes at 1 uM incubated for 10 mins prior to NADPH addition measured after 30 mins by LC/MS/MS analysis; design: species or system Microsome; details: 0.5 h
Method in brief: (§1)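 Liver microsomes were pre-warmed with compound at 37 °C for 10 min, and the reaction was started with NADPH at 1 mM final. A parallel incubation without NADPH served as control. After 30 min at 37 °C, samples were quenched with acetonitrile containing 0.1% formic acid and internal standard, then centrifuged. Supernatant was diluted fivefold and read by LC/MS/MS (SRM, positive ESI). Results are percent of control remaining.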

Liver microsomes [2] = test: Prodrug activation in human liver microsomes at 1 uM incubated for 10 mins prior to NADPH addition measured after 30 mins by LC/MS/MS analysis; design: species or system Microsome; details: 0.5 h; method in brief: as §1
Liver microsomes [3] = test: Drug metabolism in human liver microsomes assessed as high CYP1A2 activity-mediated N-hydroxyriluzole formation at 1 uM incubated for 10 mins prior to NADPH addition measured after 30 mins by LC/MS/MS analysis; format: ADME, Microsome; details: 0.5 h
[4] = Half life in simulated gastric fluid at 1 mg/mL; format: physicochemical
[5] = Half life in simulated intestinal fluid at 1 mg/mL; format: physicochemical; details: simulated gi fluid
Liver microsomes [6] = test: Half life in human liver microsomes at 1 uM; format: ADME, Microsome
[7] = Half life in human plasma at 1 uM; format: ADME, cell-free
Liver microsomes [8] = test: Metabolic stability in human liver microsomes assessed as high CYP1A2 activity-mediated metabolism measured as compound remaining at 1 uM incubated for 10 mins prior to NADPH addition measured after 30 mins by LC/MS/MS analysis relative to control; details: 0.5 h
Liver microsomes [9] = test: Metabolic stability in human liver microsomes assessed as low CYP1A2 activity-mediated metabolism measured as compound remaining at 1 uM incubated for 10 mins prior to NADPH addition measured after 30 mins by LC/MS/MS analysis relative to control; details: 0.5 h
Liver microsomes [10] = test: Metabolic stability in human liver microsomes assessed as low CYP1A2 activity-mediated metabolism measured as compound remaining at 1 uM after 30 mins by LC/MS/MS analysis relative to control; details: 0.5 h
Liver microsomes [11] = details: human, 0.5 h, 1 µM

Drug metabolism [1] [%]	Drug metabolism (Liver) [%]	Drug metabolism (Liver microsomes [2]) [%]	Compound	further results
0	53	13	CCCCOC(=O)Nc1nc2ccc(OC(F)(F)F)cc2s1	–
0	59	22	O=C(Cc1ccccc1[N+](=O)[O-])Nc1nc2ccc(OC(F)(F)F)cc2s1	–
50	10	4	C[C@@H](N)C(=O)Nc1nc2ccc(OC(F)(F)F)cc2s1	–
0	8	7	CCOC(=O)Nc1nc2ccc(OC(F)(F)F)cc2s1	–
40	40	6	CC(C)[C@H](N)C(=O)Nc1nc2ccc(OC(F)(F)F)cc2s1	–
0	70	0	O=C(O)CCC(=O)Nc1nc2ccc(OC(F)(F)F)cc2s1	–
0	66	19	NCCCC(=O)Nc1nc2ccc(OC(F)(F)F)cc2s1	–
0	12	18	N[C@H](Cc1ccccc1)C(=O)Nc1nc2ccc(OC(F)(F)F)cc2s1	–
60	–	–	O=C(CCC(=O)Nc1nc2ccc(OC(F)(F)F)cc2s1)NCCN1CCOCC1	–
0	77	34	COC(=O)CCC(=O)Nc1nc2ccc(OC(F)(F)F)cc2s1	–
0	10	0	COC(=O)Nc1nc2ccc(OC(F)(F)F)cc2s1	–
0	15	34	CCCOC(=O)Nc1nc2ccc(OC(F)(F)F)cc2s1	–
50	–	–	NCC1(CC(=O)Nc2nc3ccc(OC(F)(F)F)cc3s2)CCCCC1	–
–	2	0	N[C@@H](Cc1ccccc1)C(=O)Nc1nc2ccc(OC(F)(F)F)cc2s1	–
–	24	0	N[C@H](COCc1ccccc1)C(=O)Nc1nc2ccc(OC(F)(F)F)cc2s1	–
0	0	21	CC(C)(C)OC(=O)CCC(=O)Nc1nc2ccc(OC(F)(F)F)cc2s1	–
0	71	0	CN(C)CCCOC(=O)Nc1nc2ccc(OC(F)(F)F)cc2s1	–
10	0	4	O=C(CCC(=O)Nc1nc2ccc(OC(F)(F)F)cc2s1)NCc1cccnc1	–
–	–	–	Nc1nc2ccc(OC(F)(F)F)cc2s1 [RILUZOLE]	Drug metabolism (Liver microsomes [3]): Active
0	23	14	CCC(C)OC(=O)Nc1nc2ccc(OC(F)(F)F)cc2s1 (centres undefined)	–
0	0	15	N[C@@H](COCc1ccccc1)C(=O)Nc1nc2ccc(OC(F)(F)F)cc2s1	half-life at 1 mg/mL [4]: > 1 h; t1/2 [5]: 1.63 h; t1/2 (Liver microsomes [6]): > 1 h; half-life at 1 µM [7]: 5 h; Stability (Liver microsomes [8]): 70%; Stability (Liver microsomes [9]): 78%; Stability (Liver microsomes [10]): 76%; Stability (Liver microsomes [11]): 77%
50	1	0	C[C@H](N)C(=O)Nc1nc2ccc(OC(F)(F)F)cc2s1	–
0	13	10	CN(C)CCOC(=O)Nc1nc2ccc(OC(F)(F)F)cc2s1	–
